In ChEMBL document CHEMBL5376013, “Design, synthesis and biological evaluation of novel morpholinopyrimidine-5-carbonitrile derivatives as dual PI3K/mTOR inhibitors” (RSC Med Chem, 2024):

Tests used:
Type in all cases: functional
Conditions in all cases: read-out: GI
SW-620 = assay: Antitumor activity against human SW-620 cells assessed as growth inhibition at 10 uM relative to control
Outline: (§1)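 Drug exposure 48 h at 37 °C, 5% CO2. Adherent cells fixed with cold TCA (10% final), suspension cells with TCA (16% final). Stained with 0.4% SRB in 1% acetic acid, dissolved in 10 mM Tris, A515. Growth relative to time-zero and untreated control.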

SNB-75 = assay: Antitumor activity against human SNB-75 cells assessed as growth inhibition at 10 uM relative to control; outline: as §1
RXF 393 = assay: Antitumor activity against human RXF 393 cells assessed as growth inhibition at 10 uM relative to control
Outline: (§2)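 After drug addition, plates were incubated 48 h at 37 °C under 5% CO2. Adherent cells were fixed with cold TCA (10% final, 60 min, 4 °C) and suspension cells with 16% final TCA. Staining used 0.4% SRB in 1% acetic acid, solubilized in 10 mM trizma, read at A515. Percent growth was calculated from time-zero, control and treated absorbances.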

MDA-MB-435 = assay: Antitumor activity against human MDA-MB-435 cells assessed as growth inhibition at 10 uM relative to control; outline: as §2
OVCAR-8 = assay: Antitumor activity against human OVCAR-8 cells assessed as growth inhibition at 10 uM relative to control; outline: as §2
Malme-3M = assay: Antitumor activity against human Malme-3M cells assessed as growth inhibition at 10 uM relative to control; outline: as §2
CCRF-CEM = assay: Antitumor activity against human CCRF-CEM cells assessed as growth inhibition at 10 uM relative to control; outline: as §2
LOX IMVI = assay: Antitumor activity against human LOX IMVI cells assessed as growth inhibition at 10 uM relative to control; outline: as §2
NCI-H226 = assay: Antitumor activity against human NCI-H226 cells assessed as growth inhibition at 10 uM relative to control; outline: as §2
OVCAR-5 = assay: Antitumor activity against human OVCAR-5 cells assessed as growth inhibition at 10 uM relative to control; outline: as §2
MCF7 = assay: Antitumor activity against human MCF7 cells assessed as growth inhibition at 10 uM relative to control; outline: as §2
U-251 = assay: Antitumor activity against human U-251 cells assessed as growth inhibition at 10 uM relative to control; outline: as §1
SK-OV-3 = assay: Antitumor activity against human SK-OV-3 cells assessed as growth inhibition at 10 uM relative to control; outline: as §1
EKVX = assay: Antitumor activity against human EKVX cells assessed as growth inhibition at 10 uM relative to control; outline: as §2
PC-3 = assay: Antitumor activity against human PC-3 cells assessed as growth inhibition at 10 uM relative to control; outline: as §2
SF-268 = assay: Antitumor activity against human SF-268 cells assessed as growth inhibition at 10 uM relative to control; outline: as §2
SK-MEL-28 = assay: Antitumor activity against human SK-MEL-28 cells assessed as growth inhibition at 10 uM relative to control; outline: as §1
OVCAR-3 = assay: Antitumor activity against human OVCAR-3 cells assessed as growth inhibition at 10 uM relative to control; outline: as §2
SF-539 = assay: Antitumor activity against human SF-539 cells assessed as growth inhibition at 10 uM relative to control; outline: as §2
TK-10 = assay: Antitumor activity against human TK-10 cells assessed as growth inhibition at 10 uM relative to control; outline: as §1
NCI/ADR-RES = assay: Antitumor activity against human NCI-ADR-RES cells assessed as growth inhibition at 10 uM relative to control; outline: as §2
SK-MEL-2 = assay: Antitumor activity against human SK-MEL-2 cells assessed as growth inhibition at 10 uM relative to control; outline: as §2
NCI-H23 = assay: Antitumor activity against human NCI-H23 cells assessed as growth inhibition at 10 uM relative to control; outline: as §2
NCI-H522 = assay: Antitumor activity against human NCI-H522 cells assessed as growth inhibition at 10 uM relative to control; outline: as §2
T47D = assay: Antitumor activity against human T47D cells assessed as growth inhibition at 10 uM relative to control; outline: as §1
HCT-116 = assay: Antitumor activity against human HCT-116 cells assessed as growth inhibition at 10 uM relative to control; outline: as §2
ACHN = assay: Antitumor activity against human ACHN cells assessed as growth inhibition at 10 uM relative to control; outline: as §2
K562 = assay: Antitumor activity against human K562 cells assessed as growth inhibition at 10 uM relative to control; outline: as §2
SNB-19 = assay: Antitumor activity against human SNB-19 cells assessed as growth inhibition at 10 uM relative to control; outline: as §1
COLO 205 = assay: Antitumor activity against human COLO 205 cells assessed as growth inhibition at 10 uM relative to control; outline: as §2
BT-549 = assay: Antitumor activity against human BT-549 cells assessed as growth inhibition at 10 uM relative to control; outline: as §2
MOLT-4 = assay: Antitumor activity against human MOLT-4 cells assessed as growth inhibition at 10 uM relative to control; outline: as §2
UACC-257 = assay: Antitumor activity against human UACC-257 cells assessed as growth inhibition at 10 uM relative to control; outline: as §1
UACC-62 = assay: Antitumor activity against human UACC-62 cells assessed as growth inhibition at 10 uM relative to control; outline: as §1
DU-145 = assay: Antitumor activity against human DU-145 cells assessed as growth inhibition at 10 uM relative to control; outline: as §2
SN12C = assay: Antitumor activity against human SN12C cells assessed as growth inhibition at 10 uM relative to control; outline: as §1
786-0 = assay: Antitumor activity against human 786-0 cells assessed as growth inhibition at 10 uM relative to control; outline: as §2
HCT-15 = assay: Antitumor activity against human HCT-15 cells assessed as growth inhibition at 10 uM relative to control; outline: as §2
HT-29 = assay: Antitumor activity against human HT-29 cells assessed as growth inhibition at 10 uM relative to control; outline: as §2
CAKI-1 = assay: Antitumor activity against human CAKI-1 cells assessed as growth inhibition at 10 uM relative to control; outline: as §2
M14 = assay: Antitumor activity against human M14 cells assessed as growth inhibition at 10 uM relative to control; outline: as §2
KM12 = assay: Antitumor activity against human KM12 cells assessed as growth inhibition at 10 uM relative to control; outline: as §2
RPMI-8226 = assay: Antitumor activity against human RPMI-8226 cells assessed as growth inhibition at 10 uM relative to control; outline: as §2
SK-MEL-5 = assay: Antitumor activity against human SK-MEL-5 cells assessed as growth inhibition at 10 uM relative to control; outline: as §1
A498 = assay: Antitumor activity against human A498 cells assessed as growth inhibition at 10 uM relative to control; outline: as §2
NCI-H322M = assay: Antitumor activity against human NCI-H322M cells assessed as growth inhibition at 10 uM relative to control; outline: as §2

CSc1nc(Cl)c(C#N)c(-c2ccc(Cl)cc2)n1 was tested, and the inhibition of growth at 10 µM (SW-620) was less than 1%, the inhibition of growth at 10 µM (SNB-75) was 26.8% and the inhibition of growth at 10 µM (RXF 393) was less than 1%. For the same compound, the inhibition of growth at 10 µM (MDA-MB-435) was less than 1%, the inhibition of growth at 10 µM (OVCAR-8) was less than 1% and the inhibition of growth at 10 µM (Malme-3M) was less than 1%. For the same compound, the inhibition of growth at 10 µM (CCRF-CEM) was 26.1%, the inhibition of growth at 10 µM (LOX IMVI) was less than 1% and the inhibition of growth at 10 µM (NCI-H226) was less than 1%. For the same compound, the inhibition of growth at 10 µM (OVCAR-5) was less than 1%, the inhibition of growth at 10 µM (MCF7) was 1% and the inhibition of growth at 10 µM (U-251) was less than 1%. The inhibition of growth at 10 µM (SK-OV-3) was less than 1%, the inhibition of growth at 10 µM (EKVX) was less than 1% and the inhibition of growth at 10 µM (PC-3) was less than 1%. For the same compound, the inhibition of growth at 10 µM (SF-268) was less than 1%, the inhibition of growth at 10 µM (SK-MEL-28) was less than 1% and the inhibition of growth at 10 µM (OVCAR-3) was less than 1%. The inhibition of growth at 10 µM (SF-539) was less than 1%, the inhibition of growth at 10 µM (TK-10) was less than 1% and the inhibition of growth at 10 µM (NCI/ADR-RES) was less than 1%. For the same compound, the inhibition of growth at 10 µM (SK-MEL-2) was less than 1%, the inhibition of growth at 10 µM (NCI-H23) was less than 1% and the inhibition of growth at 10 µM (NCI-H522) was less than 1%. It also gave an inhibition of growth at 10 µM (T47D) of less than 1%, an inhibition of growth at 10 µM (HCT-116) of less than 1% and an inhibition of growth at 10 µM (ACHN) of less than 1%. The inhibition of growth at 10 µM (K562) was 44.5%, the inhibition of growth at 10 µM (SNB-19) was less than 1% and the inhibition of growth at 10 µM (COLO 205) was less than 1%. The inhibition of growth at 10 µM (BT-549) was 11.2%, the inhibition of growth at 10 µM (MOLT-4) was 27.6% and the inhibition of growth at 10 µM (UACC-257) was less than 1%. It also gave an inhibition of growth at 10 µM (UACC-62) of 25.6%, an inhibition of growth at 10 µM (DU-145) of less than 1% and an inhibition of growth at 10 µM (SN12C) of less than 1%. It also gave an inhibition of growth at 10 µM (786-0) of less than 1%, an inhibition of growth at 10 µM (HCT-15) of less than 1% and an inhibition of growth at 10 µM (HT-29) of less than 1%. For the same compound, the inhibition of growth at 10 µM (CAKI-1) was less than 1%, the inhibition of growth at 10 µM (M14) was less than 1% and the inhibition of growth at 10 µM (KM12) was less than 1%. The inhibition of growth at 10 µM (RPMI-8226) was less than 1%, the inhibition of growth at 10 µM (SK-MEL-5) was less than 1% and the inhibition of growth at 10 µM (A498) was less than 1%. The inhibition of growth at 10 µM (NCI-H322M) was less than 1%.
In the case of Cc1cc(C)n(-c2nc(-c3ccc(Cl)cc3)c(C#N)c(N3CCOCC3)n2)n1, the inhibition of growth at 10 µM (SW-620) was less than 1%, the inhibition of growth at 10 µM (SNB-75) was 40.1% and the inhibition of growth at 10 µM (RXF 393) was 30.5%. The inhibition of growth at 10 µM (MDA-MB-435) was less than 1%, the inhibition of growth at 10 µM (OVCAR-8) was less than 1% and the inhibition of growth at 10 µM (Malme-3M) was less than 1%. For the same compound, the inhibition of growth at 10 µM (CCRF-CEM) was less than 1%, the inhibition of growth at 10 µM (LOX IMVI) was 20.1% and the inhibition of growth at 10 µM (NCI-H226) was 14%. The inhibition of growth at 10 µM (OVCAR-5) was less than 1%, the inhibition of growth at 10 µM (MCF7) was less than 16% and the inhibition of growth at 10 µM (U-251) was less than 1%. The inhibition of growth at 10 µM (SK-OV-3) was 15.2%, the inhibition of growth at 10 µM (EKVX) was 34.9% and the inhibition of growth at 10 µM (PC-3) was less than 1%. For the same compound, the inhibition of growth at 10 µM (SF-268) was 14.4%, the inhibition of growth at 10 µM (SK-MEL-28) was less than 1% and the inhibition of growth at 10 µM (OVCAR-3) was 12.1%. It also gave an inhibition of growth at 10 µM (SF-539) of 16%, an inhibition of growth at 10 µM (TK-10) of less than 1% and an inhibition of growth at 10 µM (NCI/ADR-RES) of 10.6%. It also gave an inhibition of growth at 10 µM (SK-MEL-2) of less than 1%, an inhibition of growth at 10 µM (NCI-H23) of 16% and an inhibition of growth at 10 µM (NCI-H522) of 14.3%. It also gave an inhibition of growth at 10 µM (T47D) of 22.1%, an inhibition of growth at 10 µM (HCT-116) of 17% and an inhibition of growth at 10 µM (ACHN) of 11.8%. For the same compound, the inhibition of growth at 10 µM (K562) was less than 1%, the inhibition of growth at 10 µM (SNB-19) was 14.2% and the inhibition of growth at 10 µM (COLO 205) was 18.9%. The inhibition of growth at 10 µM (BT-549) was 30.5%, the inhibition of growth at 10 µM (MOLT-4) was 13.3% and the inhibition of growth at 10 µM (UACC-257) was less than 1%. The inhibition of growth at 10 µM (UACC-62) was less than 1%, the inhibition of growth at 10 µM (DU-145) was less than 1% and the inhibition of growth at 10 µM (SN12C) was 12.8%. For the same compound, the inhibition of growth at 10 µM (786-0) was 15.2%, the inhibition of growth at 10 µM (HCT-15) was less than 1% and the inhibition of growth at 10 µM (HT-29) was less than 1%. The inhibition of growth at 10 µM (CAKI-1) was 28.1%, the inhibition of growth at 10 µM (M14) was less than 1% and the inhibition of growth at 10 µM (KM12) was less than 1%. The inhibition of growth at 10 µM (RPMI-8226) was 15.4%, the inhibition of growth at 10 µM (SK-MEL-5) was 14.5% and the inhibition of growth at 10 µM (A498) was 46.3%. For the same compound, the inhibition of growth at 10 µM (NCI-H322M) was less than 1%.
